PubChem BioAssay
Active and inactive are the calls of the source.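 The calls were made as follows, unless noted: active = inhibition at or above 50% relative to wild type and mutant plate controls; inactive = inhibition below 50%.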

Experiments:
[1] = inhibitors of TNFa-induced NFkB p65 translocation, primary screen, imaging, HUVEC, MLSMR starter and 10KST1 sets (AID 438;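 active = inhibition above 20% together with a positive visual image hit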;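 also: compound added about 3h40 before a 20 min TNFalpha stimulation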;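 as to inhibition: signal is the nuclear over cytoplasmic p65 intensity ratio per well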); conditions: HUVEC TNFa-induced p65 nuclear translocation; cell count: measured here: nuclei count (cytotoxicity indicator), at 2.08 µM; inhibition: at 2 µM, stronger effect = higher value, 0% TNFa-plus-vehicle, 100% no-TNFa wells
[2] = endothelial E-selectin expression blockers – imaging, HUVEC, immunofluorescence, MLSMR starter and 10KST1 sets, primary screen (AID 487;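 active = visually confirmed hit in the image check and inhibition above 20%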;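 as to inhibition: signal is fraction of cell area covered by stained E-selectin grains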;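 as to nuclei count: 100% = median nuclei count of all wells on the same plate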); conditions: HUVEC TNFalpha-induced E-selectin immunofluorescence imaging, at 2 µM; inhibition: stronger effect = higher value; nuclei count: measured here: cell number, toxicity
[3] = Primary imaging screen for DUSP6 inhibitors that restore phospho-Erk in transfected HeLa cells, chemical complementation (AID 609;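 active = compounds giving at least 50% inhibition in the cell-based MKP-3 phosphatase rescue imaging test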;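 as to inhibition: phospho-Erk level distribution per well compared with pooled transfected vehicle control wells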); conditions: HeLa MKP-3 transfected, phospho-Erk imaging KS statistic, at 10 µM, cells stimulated with TPA for 15 min
[4] = molecular target: Dual specificity protein phosphatase 6 (Homo sapiens) (UniProt Q16828); experiment: as above; conditions: HeLa MKP-3 transfected, phospho-Erk imaging KS statistic; at 10 µM; stronger effect = higher value; cells stimulated with TPA for 15 min
[5] = molecular target: Voltage-gated potassium channel subunit beta-2 (Rattus norvegicus) (UniProt P62483); experiment: inhibitors of rat Kvbeta2 reductase activity – biochemical, NADPH fluorescence, primary screen (AID 622;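 active = fluorescence slope higher than the sample average by over 3 SD, cut at about -0.22 in these data, passing the limit was not always enough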;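 also: slope of raw intensity against log time taken from 70 to 1610 s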); conditions: recombinant KvBeta, 4-cyanobenzaldehyde reduction, at 10 µM, stronger effect = higher value
[6] = molecular target: Voltage-gated potassium channel subunit beta-2 (Rattus norvegicus) (UniProt P62483); experiment: enhancers of rat Kvbeta2 NADPH turnover – biochemical, NADPH fluorescence, primary screen (AID 623;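 active = NADPH fluorescence slope more negative than the mean of all samples by about 3 SD, 99.7% confidence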;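 also: fluorescence intensity change per second fitted from 20 to 320 s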); conditions: Recombinant KvBeta, NADPH fluorescence decrease slope, 10 min; at 10 µM; stronger effect = lower value
[7] = molecular target: Alpha-2C adrenergic receptor (Homo sapiens) (UniProt P18825); experiment: compounds altering alpha2C-coupled GIRK flux – cell-based, HEK293 alpha2C/GIRK1/2, thallium flux, primary screen (AID 624;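 active = fluorescence slope after compound addition differing from the mean of all screened samples at 99.7% confidence, in either direction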;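 also: slope of fluorescence ratio to pre-addition baseline per second over 15 to 24 s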); conditions: thallium flux BTC fluorescence, at 10 µM, actives lie on both sides
[8] = inhibitors of larval lipid processing in zebrafish, primary screen, whole organism, PED6 fluorescence, gall bladder and intestine (AID 686;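 active = a full or partial loss of lipid-probe fluorescence in the fish gall bladder, intestine or both, judged by eye; inactive = no fluorescence loss, or compound toxic to the fish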;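 also: larvae 5 to 7 days old with five fish per well; signal comes from phospholipase A2 cleavage of quenched PED6 carried via bile; overnight exposure to compound and PED6 before scoring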); conditions: Zebrafish larvae PED6 lipid processing, fluorescence scoring; screened at 20 µM (by protocol)
Method in brief: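 Test system – live zebrafish larvae aged 5-7 days, whole organism · Buffer or medium – E3 fish medium · Reagent – quenched phospholipase substrate PED6, 100 nM final, ingested by larvae · Doses – 20 µM single dose · Incubation – overnight compound and PED6 incubation · Technique – visual fluorescence microscopy scoring of gall bladder, gut · Read-out basis – visual per-well fluorescence inhibition score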

[9] = loss of swimming-algae plug formation – whole organism, Chlamydomonas reinhardtii, WT vs cilia-less mutant, absorbance, 96-well, primary screen (AID 463189); conditions: Chlamydomonas reinhardtii gravitaxis, OD600 absorbance, 2 days; at 10 µM; stronger effect = higher value;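 also: 0% = wild type cc124 cells in DMSO and 100% = ciliumless bld1 mutant cells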
[10] = measured here: cell density z-score
[11] = measured here: nuclear c-Myc green intensity z-score
[12] = measured here: nuclear pErk red intensity z-score, stronger effect = higher value

Chain of Voltage-gated potassium channel subunit beta-2 (Rattus norvegicus) (P62483 whole entry, looked up): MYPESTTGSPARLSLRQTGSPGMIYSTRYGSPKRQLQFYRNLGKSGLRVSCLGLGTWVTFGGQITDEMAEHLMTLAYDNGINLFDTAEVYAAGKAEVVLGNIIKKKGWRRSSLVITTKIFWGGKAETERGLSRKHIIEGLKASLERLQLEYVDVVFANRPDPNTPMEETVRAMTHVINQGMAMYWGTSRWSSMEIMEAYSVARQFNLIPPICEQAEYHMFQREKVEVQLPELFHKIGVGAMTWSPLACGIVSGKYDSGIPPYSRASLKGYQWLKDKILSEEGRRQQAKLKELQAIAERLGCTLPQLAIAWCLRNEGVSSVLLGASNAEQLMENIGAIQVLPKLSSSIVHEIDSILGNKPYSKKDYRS
Chain of Alpha-2C adrenergic receptor (Homo sapiens) (P18825 whole entry, looked up): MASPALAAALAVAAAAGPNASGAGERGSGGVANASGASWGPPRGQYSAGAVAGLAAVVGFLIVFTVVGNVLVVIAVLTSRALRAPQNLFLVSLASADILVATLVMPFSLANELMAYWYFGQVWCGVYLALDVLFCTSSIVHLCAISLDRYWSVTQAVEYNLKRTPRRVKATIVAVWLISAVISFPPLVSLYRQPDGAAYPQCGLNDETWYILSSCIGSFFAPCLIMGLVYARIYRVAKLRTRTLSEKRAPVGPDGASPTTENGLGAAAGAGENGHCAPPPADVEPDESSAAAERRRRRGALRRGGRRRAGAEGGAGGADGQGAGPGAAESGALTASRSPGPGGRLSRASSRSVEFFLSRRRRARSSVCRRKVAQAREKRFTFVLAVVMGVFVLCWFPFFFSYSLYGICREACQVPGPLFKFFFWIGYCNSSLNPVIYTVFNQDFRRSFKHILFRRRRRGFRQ
Chain of Dual specificity protein phosphatase 6 (Homo sapiens) (Q16828 whole entry, looked up): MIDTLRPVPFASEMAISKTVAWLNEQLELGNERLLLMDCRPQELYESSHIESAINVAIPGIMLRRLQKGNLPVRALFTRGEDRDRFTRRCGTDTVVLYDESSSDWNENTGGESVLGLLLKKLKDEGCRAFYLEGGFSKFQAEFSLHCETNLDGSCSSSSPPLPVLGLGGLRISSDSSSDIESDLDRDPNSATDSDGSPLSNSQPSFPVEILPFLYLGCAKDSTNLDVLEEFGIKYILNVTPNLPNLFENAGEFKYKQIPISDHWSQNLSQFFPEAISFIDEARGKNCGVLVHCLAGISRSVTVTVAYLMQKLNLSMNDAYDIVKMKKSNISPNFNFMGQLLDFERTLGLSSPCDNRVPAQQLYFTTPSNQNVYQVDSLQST

SMILES | cell count [1] | inhibition [1] | inhibition [2] | nuclei count [2] [%] | z-score [3, 10] | z-score [3, 11] | z-score [3, 12] | inhibition [4] | fluorescence slope [5] | NADPH fluorescence slope [6] | slope [7] | outcome [8] | inhibition [9]
COc1ccc2c(c1OC)C(=O)N1c3ccccc3C(=O)N(c3ccc(F)cc3)C21 (stereo unspecified) | 409 | -15.5% (inactive) | -44.4% (inactive) | 103 | -0.0624 | -0.142 | 0.819 | -1.12% (inactive) | -0.305 (inactive) | -2.1e-05 (inactive) | 0.00563 (inactive) | inactive | 6.22% (inactive)
c1coc(CNc2ncnc3ccccc23)c1 | 553 | -2.6% (inactive) | 2.7% (inactive) | 155 | 0.847 | -1.11 | 1.51 | 14% (inactive) | -0.479 (inactive) | -0.000192 (inactive) | 0.00559 (inactive) | inactive; toxic | 12.9% (inactive)
Cc1c(N=Cc2c(O)n(C3CCCCC3)c(=O)[nH]c2=O)c(=O)n(-c2ccccc2)n1C | 671 | -20.1% (inactive) | -93.8% (inactive) | 139 | -0.195 | -1.05 | 0.314 | 21% (inactive) | -0.396 (inactive) | -3e-05 (inactive) | 0.00508 (inactive) | active; weak signal in gallbladder and intestine | -4.72% (inactive)
CCc1[nH]nc2c1C(c1ccc(Br)s1)C(C#N)=C(N)O2 (stereo unspecified) | 504 | -7.7% (inactive) | -85.9% (inactive) | 152 | -0.154 | 1.13 | -0.858 | -8.27% (inactive) | -0.312 (inactive) | 1.7e-05 (inactive) | 0.00536 (inactive) | inactive | 15.9% (inactive)
CCOc1cccc(-c2nnc3sc(-c4ccc(C)cc4)nn23)c1 | 588 | -12% (inactive) | -113% (inactive) | 166 | 0.29 | -1.67 | 0.863 | -9.66% (inactive) | -0.458 (inactive) | -0.000137 (inactive) | 0.00552 (inactive) | inactive | -1.49% (inactive)
CC1=CC=CN2CC(O)CN=C12 (stereo unspecified) | 552 | -3.9% (inactive) | -109% (inactive) | 196 | -0.0904 | 1.89 | -0.427 | 22.1% (inactive) | -0.33 (inactive) | -1.5e-05 (inactive) | 0.00477 (inactive) | inactive | 4.05% (inactive)
COn1c(=S)[nH]c2ccccc2c1=O | 454 | 0.3% (inactive) | -12.8% (inactive) | 98.1 | -1.19 | 0.293 | -0.609 | 3.5% (inactive) | -0.496 (inactive) | -7.7e-06 (inactive) | 0.00619 (inactive) | inactive | 1.26% (inactive)
CN1CCN(C(=O)CSc2nc(-c3ccncc3)ccc2C#N)CC1 | 690 | -11.2% (inactive) | -21.2% (inactive) | 192 | 0.498 | 0.894 | -1.8 | -7.28% (inactive) | -0.416 (inactive) | -5e-05 (inactive) | 0.00348 (inactive) | inactive | -6.09% (inactive)
O=CNC(=O)c1ccccc1C(=O)O | 545 | -5.9% (inactive) | -60.7% (inactive) | 162 | 1.01 | -0.571 | -1.1 | 11.9% (inactive) | -0.522 (inactive) | -2.4e-05 (inactive) | 0.00526 (inactive) | inactive | 28.5% (inactive)
CCCCOC(=O)CSC1=C(C#N)C(c2ccccc2OC)C(C#N)C(=O)N1 (stereo unspecified) | 504 | -3% (inactive) | -46% (inactive) | 116 | -0.706 | 0.338 | 1.09 | 9.39% (inactive) | -0.481 (inactive) | -0.000165 (inactive) | 0.00464 (inactive) | inactive | -21.1% (inactive)
N#CC(C(=O)NC1CCCCC1)c1nc2ccccc2nc1N1CCN(c2ccccc2F)CC1 (stereo unspecified) | 449 | 6.9% (inactive) | -71.6% (inactive) | 150 | 0.949 | -0.507 | 0.00921 | 7.83% (inactive) | -0.432 (inactive) | -1.4e-05 (inactive) | 0.00608 (inactive) | inactive | 1.07% (inactive)
O=C(O)CC(SCc1ccc(C(=O)O)o1)C(=O)O (stereo unspecified) | 330 | -17.8% (inactive) | -29.5% (inactive) | 105 | 1.04 | -0.311 | -0.367 | 5.57% (inactive) | -0.528 (inactive) | -7.5e-06 (inactive) | 0.00659 (inactive) | inactive | 48.4% (inactive)
COc1ccc(CCNC(=O)c2ccc(=O)[nH]n2)cc1OC | 452 | -9.3% (inactive) | -124% (inactive) | 113 | -0.121 | -0.331 | -0.384 | 7.48% (inactive) | -0.517 (inactive) | -0.000115 (inactive) | 0.00414 (inactive) | inactive | 1.24% (inactive)
Cc1cccc(C)c1NC(=O)CSCC(=O)c1ccc(O)c(O)c1 | 364 | -4.2% (inactive) | -100% (inactive) | 158 | 0.118 | 0.467 | 0.0935 | 24.7% (inactive) | -0.4 (inactive) | -6.4e-05 (inactive) | 0.00773 (inactive) | inactive | -8.43% (inactive)
O=c1[nH]c(CN2CCCCC2)nc2c1C1(CCCCC1)Cc1ccccc1-2 | 374 | -4.7% (inactive) | -4.9% (inactive) | 104 | 0.315 | 0.221 | -1.87 | -4.7% (inactive) | -0.395 (inactive) | 2.4e-05 (inactive) | 0.0066 (inactive) | inactive | -10.4% (inactive)
OC1CN=C2Sc3ccccc3N2C1 (stereo unspecified) | 530 | 13.2% (inactive) | -227% (inactive) | 188 | -0.279 | 0.975 | 0.81 | -7.28% (inactive) | -0.378 (inactive) | -1.8e-05 (inactive) | 0.00473 (inactive) | inactive | -4.68% (inactive)
Cc1ccc(C2/C(=C(/O)c3ccc(OC(C)C)cc3)C(=O)C(=O)N2CCN2CCOCC2)cc1 (stereo unspecified) | 526 | -2% (inactive) | 7.7% (inactive) | 166 | 0.417 | 1.31 | 0.598 | -2.91% (inactive) | -0.295 (inactive) | 1.7e-05 (inactive) | 0.00456 (inactive) | inactive | 2.83% (inactive)
Cc1c(NC(=O)C(CC(=O)O)NCc2ccco2)c(=O)n(-c2ccccc2)n1C (stereo unspecified) | 357 | -8% (inactive) | -112% (inactive) | 164 | -0.725 | 2.03 | 1.41 | -5.26% (inactive) | -0.44 (inactive) | -0.000144 (inactive) | 0.00721 (inactive) | inactive | -0.003% (inactive)
CCn1nnc(C(=O)O)c1C(=O)O | 547 | -8.1% (inactive) | -105% (inactive) | 113 | -1.6 | 1.43 | 0.467 | -1.98% (inactive) | -0.486 (inactive) | -3.2e-05 (inactive) | 0.00833 (inactive) | inactive | -1.97% (inactive)
N#CCCn1cnc2c(=S)nc[nH]c21 | 355 | -12.9% (inactive) | -142% (inactive) | 181 | 0.101 | 0.0894 | 1.37 | 1.6e-07% (inactive) | -0.438 (inactive) | -0.000132 (inactive) | 0.00509 (inactive) | inactive | -4.04% (inactive)
CN1CCN(CCC(=O)N2c3ccccc3Sc3ccc(Cl)cc32)CC1 | 450 | -3.2% (inactive) | -122% (inactive) | 176 | 0.831 | 0.747 | -0.386 | 0.671% (inactive) | -0.432 (inactive) | -5.3e-05 (inactive) | 0.00551 (inactive) | inactive | 15.9% (inactive)
CSc1nc(Oc2ccc(=O)[nH]n2)nc(N(C)C)n1 | 619 | -0.7% (inactive) | -20.1% (inactive) | 148 | -0.384 | -0.165 | 1.66 | -2.69% (inactive) | -0.314 (inactive) | 2.2e-06 (inactive) | 0.00466 (inactive) | inactive | 9.17% (inactive)
CCCCc1c(C)nn(-c2nnc3c4ccccc4n(C)c3n2)c1C | 575 | -12.6% (inactive) | -37.2% (inactive) | 161 | -0.575 | 2.07 | -0.403 | 7.73% (inactive) | -0.48 (inactive) | -5.6e-05 (inactive) | 0.00441 (inactive) | inactive | 21.4% (inactive)
O=C1C(=O)N(CCN2CCOCC2)C(c2ccccn2)/C1=C(/O)c1ccccc1 (stereo unspecified) | 382 | -4.7% (inactive) | -87.4% (inactive) | 107 | -0.264 | 0.535 | -1.2 | -0.159% (inactive) | -0.432 (inactive) | -1.4e-05 (inactive) | 0.00578 (inactive) | inactive | -11.4% (inactive)
COc1ccccc1Nc1ncc(-c2cccs2)s1 | 545 | -13.8% (inactive) | -286% (inactive) | 200 | -0.0769 | -1.21 | 0.25 | 1.48% (inactive) | -0.5 (inactive) | -5.4e-05 (inactive) | 0.00327 (inactive) | inactive | 11.6% (inactive)
Cc1cc(=O)oc(C)c1C(=O)N1CCN(C)CC1 | 367 | -10.4% (inactive) | -117% (inactive) | 167 | -1.15 | 0.212 | 0.815 | -8.59% (inactive) | -0.463 (inactive) | -0.000105 (inactive) | 0.00444 (inactive) | inactive | 5.44% (inactive)
Cc1nc(-c2cn[nH]c2)c2cc(C)oc2n1 | 599 | -33.9% (inactive) | -51.1% (inactive) | 120 | -2.18 | 1.64 | 0.464 | -2.07% (inactive) | -0.491 (inactive) | -0.00022 (inactive) | 0.00453 (inactive) | inactive | -8.8% (inactive)
